Molecules are shown by their SMILES.

The values that follow come from ChEMBL document CHEMBL3865799, “Synthesis of a series of novel dihydroartemisinin monomers and dimers containing chalcone as a linker and their anticancer activity” (Eur J Med Chem, 2016).

The nature of data set [1]: Cytotoxicity against human HepG2 cells assessed as cell growth inhibition after 48 hrs by MTT assay. The data set is classed as functional, cell-based. As to conditions: HepG2, 48 h. The method, boiled down:
(§1)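 Adherent lines at 70–75% confluence, grown at 37 °C in 5% CO2 with 10% FCS. Exposed 48 h to compound in DMSO (vehicle <0.2% v/v). MTT dye added 3 h before termination; formazan dissolved in DMSO, OD 570 nm with 620 nm reference. Growth inhibition expressed as % of untreated; IC50 taken from the dose series.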

Data set [2] can be described thus: Cytotoxicity against human LS180 cells assessed as cell growth inhibition after 48 hrs by MTT assay. As to conditions: LS180, 48 h. The data set is classed as functional, cell-based. The method, boiled down: as §1
In general terms: Tetrazolium assays rely on reduction of a dye to a coloured formazan, in cell work by metabolically active cells.

Data set [3] in a line: Cytotoxicity against human PC3 cells assessed as cell growth inhibition at 30 uM after 48 hrs by MTT assay. The data set is classed as functional. As to conditions: PC-3, 48 h, read-out: GI. The method, boiled down: as §1
A short description of data set [4]: Lipophilicity, log P of the compound. The format is physicochemical. As to conditions: octanol/water.
Data set [5] can be described thus: Cytotoxicity against human MIAPaCa2 cells assessed as cell growth inhibition at 30 uM after 48 hrs by MTT assay. The data set is classed as functional. To be noted: MIA PaCa-2, 48 h, read-out: GI. An outline of the steps: as §1
Data set [6] is described as follows: Cytotoxicity against human LS180 cells assessed as cell growth inhibition at 30 uM after 48 hrs by MTT assay. The data set is classed as functional. As to conditions: LS180, 48 h, read-out: GI. An outline of the steps:
as §1

Data set [7] in a line: Cytotoxicity against human HL60 cells assessed as cell growth inhibition at 50 uM after 48 hrs by MTT assay. The data set is classed as functional. As to conditions: HL-60, 48 h, read-out: GI. An outline of the steps:
(§2)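 HL-60 suspension cells, 1.5 × 10^4 per well, grown at 37 °C in 5% CO2 with 10% FCS. Treated 48 h with compound in DMSO (vehicle <0.2% v/v). MTT added 3 h before the end. Formazan dissolved in DMSO and read at 570 nm (reference 620 nm). % growth inhibition computed against untreated cells; IC50 taken from the concentration series.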

The nature of data set [8]: Cytotoxicity against human HepG2 cells assessed as cell growth inhibition at 30 uM after 48 hrs by MTT assay. The format is functional. To be noted: HepG2, 48 h, read-out: GI. The method, boiled down: as §1
A short description of data set [9]: Cytotoxicity against human LS180 cells assessed as cell growth inhibition at 50 uM after 48 hrs by MTT assay. As to conditions: LS180, 48 h, read-out: GI. The format is functional. The method, boiled down: as §1
Data set [10] can be described thus: Aqueous solubility of the compound at pH 7. The format is physicochemical.
Data set [11] is described as follows: Cytotoxicity against human PC3 cells assessed as cell growth inhibition at 50 uM after 48 hrs by MTT assay. As to conditions: PC-3, 48 h, read-out: GI. The data set is classed as functional. An outline of the steps:
as §1

Data set [12] is described as follows: Cytotoxicity against human HepG2 cells assessed as cell growth inhibition at 50 uM after 48 hrs by MTT assay. As to conditions: HepG2, 48 h, read-out: GI. The format is functional. The method, boiled down:
as §1

A short description of data set [13]: Cytotoxicity against human MIAPaCa2 cells assessed as cell growth inhibition at 50 uM after 48 hrs by MTT assay. The data set is classed as functional. To be noted: MIA PaCa-2, 48 h, read-out: GI. The method, boiled down:
as §1

Data set [14] is described as follows: Cytotoxicity against human HL60 cells assessed as cell growth inhibition at 30 uM after 48 hrs by MTT assay. The format is functional. As to conditions: HL-60, 48 h, read-out: GI. The method, boiled down:
as §2

By IC50 is commonly meant the concentration needed to halve the response being measured. For `COc1cccc2c1C(=O)c1c(O)c3c(c(O)c1C2=O)C[C@@](O)(C(=O)CO)C[C@@H]3O[C@H]1C[C@H](N)[C@H](O)[C@H](C)O1` [DOXORUBICIN], the concentration for half-maximal inhibition (IC50) amounted to 540 nM in [1] and 840 nM in data set [2].
A word on the logP: it is the decadic logarithm of the partition coefficient of the neutral form, usually between octanol and water. A lower logP goes with a more hydrophilic compound. The term solubility denotes how much of the substance goes into solution per volume. Read a high solubility as a readily soluble substance. Take `C[C@H]1[C@@H](OCCOc2ccc(/C=C/C(=O)c3cc4ccccc4o3)cc2)O[C@@H]2O[C@@]3(C)CC[C@H]4[C@H](C)CC[C@@H]1[C@@]24OO3`: the inhibition of growth at 30 µM was 42.5% in [3]; 52.4% in data set [5]; 37.6% in [6]; 29.9% in [8]; 84.6% in data set [14]. Moreover, in data set [4], the log partition coefficient (logP) was 5.34 to 7.45. Also, the inhibition of growth at 50 µM in data set [7] was 88.7%; in data set [9], 43.6%; in data set [11], 48.5%; in data set [12], 32%; in data set [13], 62.3%. Also, the solubility in [10] was below 10 µg/mL.
`CCOc1cc(/C=C/C(=O)c2ccc(OCCO[C@H]3O[C@@H]4O[C@@]5(C)CC[C@H]6[C@H](C)CC[C@@H]([C@H]3C)[C@@]46OO5)cc2)ccc1O`: the inhibition of growth at 30 µM amounted to 55.1% in data set [3]; 49.4% in data set [5]; 27.4% in [6]; 25.5% in data set [8]; 80.8% in [14]. The compound further returned a logP in data set [4] of 5.34 to 7.45. In addition, the inhibition of growth at 50 µM amounted to 84.1% in data set [7]; 36.3% in data set [9]; 58.9% in data set [11]; 28.2% in data set [12]; 49.8% in [13]. Besides, the solubility in data set [10] was below 10 µg/mL.
`Cc1cc(C(=O)/C=C/c2ccc(OCCO[C@H]3O[C@@H]4O[C@@]5(C)CC[C@H]6[C@H](C)CC[C@@H]([C@H]3C)[C@@]46OO5)cc2)ccc1OCCO[C@H]1O[C@@H]2O[C@@]3(C)CC[C@H]4[C@H](C)CC[C@@H]([C@H]1C)[C@@]24OO3`: the inhibition of growth at 30 µM in [3] came to 6.4%; in data set [5] it was 44.3%; in data set [6], 7.1%; in data set [8], 13.6%; in [14], 68.9%. In data set [4], this compound displayed a logP of 5.34 to 7.45. Also, the inhibition of growth at 50 µM in [7] came to 70.4%; in data set [9], 23.5%; in data set [11] it was 23.5%; in [12], 20.7%; in [13], 49.2%. Besides, in data set [10], the solubility was below 10 µg/mL.
For the compound `C[C@H]1[C@@H](OCCOc2ccc(C(=O)/C=C/c3c[nH]c4ccccc34)cc2)O[C@@H]2O[C@@]3(C)CC[C@H]4[C@H](C)CC[C@@H]1[C@@]24OO3`, the inhibition of growth at 30 µM stood at 38.6% in data set [3]; 49.1% in [5]; 41.9% in [6]; 21.2% in data set [8]; 89.1% in data set [14]. Further, the logP in data set [4] lay in the range of 5.34 to 7.45. The inhibition of growth at 50 µM in data set [7] worked out at 91.8%; in data set [9], 44.1%; in data set [11] it was 39.6%; in [12], 25.9%; in data set [13], 49.4%. Besides, in data set [10], the solubility was below 10 µg/mL.
As to `C[C@H]1[C@@H](OCCOc2ccc(-c3cc(=O)c4ccc(OCCO[C@H]5O[C@H]6O[C@@]7(C)CC[C@H]8[C@H](C)CC[C@@H]([C@H]5C)[C@@]68OO7)cc4o3)cc2)O[C@H]2O[C@@]3(C)CC[C@H]4[C@H](C)CC[C@@H]1[C@@]24OO3`, the inhibition of growth at 30 µM was 40.6% in data set [3]; 32.7% in data set [5]; 30.5% in [6]; 30.1 to 87.4% in data set [8]; 71.8% in [14]. The compound further yielded a lipophilicity (logP) in data set [4] of 5.34 to 7.45. The inhibition of growth at 50 µM in data set [7] turned out to be 73.8%; in [9], 39.7%; in [11], 41.3%; in data set [12], 37.7%; in data set [13], 41.8%. The same compound yielded a solubility in data set [10] below 10 µg/mL.
`C[C@H]1[C@@H](OCCOc2ccc(/C=C/C(=O)c3ccc(Cl)cc3)cc2)O[C@@H]2O[C@@]3(C)CC[C@H]4[C@H](C)CC[C@@H]1[C@@]24OO3`: the inhibition of growth at 30 µM in data set [3] stood at 38.7%; in data set [5] it was 54.4%; in [6], 42.1%; in data set [8] it was 19.7%; in data set [14], 89.4%. In [4], the logP fell in the range of 5.34 to 7.45. The inhibition of growth at 50 µM in [7] was determined as 93.2%; in [9] it was 45.6%; in [11], 41.8%; in [12] it was 25.1%; in data set [13] it was 62.8%. For the same compound, the solubility in data set [10] is below 10 µg/mL.
Consider `COc1ccc(/C=C/C(=O)c2ccc(OCCO[C@H]3O[C@@H]4O[C@@]5(C)CC[C@H]6[C@H](C)CC[C@@H]([C@H]3C)[C@@]46OO5)cc2)c(OC)c1OC`, for which the inhibition of growth at 30 µM in data set [3] was 53.3%; in [5], 36.2%; in data set [6] it was 50.8%; in data set [8], 28.1%; in [14], 78.7%. The compound also showed a lipophilicity (logP) in data set [4] of 5.34 to 7.45. Also, the inhibition of growth at 50 µM came to 82.9% in data set [7]; 58.5% in data set [9]; 54.2% in data set [11]; 30.1% in [12]; 43.1% in data set [13]. In addition, the solubility in [10] was below 10 µg/mL.
